Source: ChEMBL document CHEMBL1143000, “Application of the phosphoramidate ProTide approach to 4'-azidouridine confers sub-micromolar potency versus hepatitis C virus on an inactive nucleoside” (J Med Chem, 2007)

Legend:
[1] = tested on: Hepatitis C virus; assay: Inhibition of HCV RNA replication in 2209-23 cells transfected with bicistronic HCV replicon; type: functional, Hepacivirus hominis
Procedure, shortened: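 Huh-7-derived 2209-23 cells stably carry a bicistronic genotype 1b HCV replicon with a renilla luciferase reporter. Replication is read as luciferase signal. EC50 is the concentration that reduces HCV replication by 50%.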

[2] = Cytotoxicity against in 2209-23 cells by WST assay; type: cell-based; conditions: human
Procedure, shortened: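 Cell viability read by WST assay in 2209-23 replicon cells (Huh-7 derived, stably carrying a genotype 1b bicistronic HCV replicon). CC50 is the concentration that reduces cell viability by 50%.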

[3] = Inhibition of HCV NS5B570n-BK RNA polymerase; parameters: species or system Hepacivirus hominis
Procedure, shortened: (§1)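 Recombinant HCV genotype 1b NS5B truncated at residue 570, from strain Con1 or strain BK. RNA synthesis was run primer-independently on HCV genome-derived cIRES RNA template. Read-out was incorporation of radiolabeled UMP into acid-insoluble RNA product.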

[4] = Inhibition of HCV NS5B570-Con1 RNA polymerase; parameters: species or system Hepacivirus hominis; procedure, shortened: as §1

Row | IC50 [3] [µM] | IC50 [4] [µM] | SMILES | EC50 ([1]; Hepatitis C virus) [µM] | CC50 [2] [µM] | EC50 [1] [µM]
1 | – | – | [N-]=[N+]=N[C@]1(COP(=O)(NCC(=O)OCc2ccccc2)Oc2ccccc2)O[C@@H](n2ccc(=O)[nH]c2=O)[C@@H](O)[C@H]1O (some centres not stated) | 1.6 | > 100 | –
2 | – | – | CCOC(=O)CCNP(=O)(OC[C@@]1(N=[N+]=[N-])O[C@@H](n2ccc(=O)[nH]c2=O)[C@@H](O)[C@H]1O)Oc1ccccc1 (some centres not stated) | > 100 | > 100 | –
3 | 0.23 | 0.22 | [N-]=[N+]=N[C@]1(COP(=O)(O)OP(=O)(O)OP(=O)(O)O)O[C@@H](n2ccc(=O)[nH]c2=O)[C@@H](O)[C@H]1O | – | – | –
4 | – | – | C[C@H](NP(=O)(OC[C@@]1(N=[N+]=[N-])O[C@@H](n2ccc(=O)[nH]c2=O)[C@@H](O)[C@H]1O)Oc1ccccc1)C(=O)OC(C)(C)C (some centres not stated) | 5.1 | > 100 | –
5 | – | – | CCC(C)OC(=O)[C@H](C)NP(=O)(OC[C@@]1(N=[N+]=[N-])O[C@@H](n2ccc(=O)[nH]c2=O)[C@@H](O)[C@H]1O)Oc1ccccc1 (some centres not stated) | 0.63 | > 100 | –
6 | – | – | CC(C)(NP(=O)(OC[C@@]1(N=[N+]=[N-])O[C@@H](n2ccc(=O)[nH]c2=O)[C@@H](O)[C@H]1O)Oc1ccccc1)C(=O)OCc1ccccc1 (some centres not stated) | 3.4 | > 100 | –
7 | – | – | CCOC(=O)CN(C)P(=O)(OC[C@@]1(N=[N+]=[N-])O[C@@H](n2ccc(=O)[nH]c2=O)[C@@H](O)[C@H]1O)Oc1ccccc1 (some centres not stated) | > 100 | > 100 | –
8 | – | – | CC(C)OC(=O)[C@H](C)NP(=O)(OC[C@@]1(N=[N+]=[N-])O[C@@H](n2ccc(=O)[nH]c2=O)[C@@H](O)[C@H]1O)Oc1ccccc1 (some centres not stated) | 0.77 | > 100 | –
9 | – | – | CCOC(=O)[C@H](Cc1ccccc1)NP(=O)(OC[C@@]1(N=[N+]=[N-])O[C@@H](n2ccc(=O)[nH]c2=O)[C@@H](O)[C@H]1O)Oc1ccccc1 (some centres not stated) | 1.37 | > 100 | –
10 | – | – | CCOC(=O)[C@@H]1CCCN1P(=O)(OC[C@@]1(N=[N+]=[N-])O[C@@H](n2ccc(=O)[nH]c2=O)[C@@H](O)[C@H]1O)Oc1ccccc1 (some centres not stated) | 6 | > 100 | –
11 | – | – | CCOC(=O)[C@H](CC(C)C)NP(=O)(OC[C@@]1(N=[N+]=[N-])O[C@@H](n2ccc(=O)[nH]c2=O)[C@@H](O)[C@H]1O)Oc1ccccc1 (some centres not stated) | 2.3 | > 100 | –
12 | – | – | CCCCOC(=O)[C@H](C)NP(=O)(OC[C@@]1(N=[N+]=[N-])O[C@@H](n2ccc(=O)[nH]c2=O)[C@@H](O)[C@H]1O)Oc1ccccc1 (some centres not stated) | 1.2 | > 100 | –
13 | – | – | CCOC(=O)C1(NP(=O)(OC[C@@]2(N=[N+]=[N-])O[C@@H](n3ccc(=O)[nH]c3=O)[C@@H](O)[C@H]2O)Oc2ccccc2)CCCC1 (some centres not stated) | > 100 | > 100 | –
14 | – | – | [N-]=[N+]=N[C@]1(COP(=O)(NC2(C(=O)OCc3ccccc3)CCCC2)Oc2ccccc2)O[C@@H](n2ccc(=O)[nH]c2=O)[C@@H](O)[C@H]1O (some centres not stated) | < 100 | > 100 | –
15 | – | – | C[C@@H](NP(=O)(OC[C@@]1(N=[N+]=[N-])O[C@@H](n2ccc(=O)[nH]c2=O)[C@@H](O)[C@H]1O)Oc1ccccc1)C(=O)OCc1ccccc1 (some centres not stated) | 1.2 | > 100 | –
16 | – | – | [N-]=[N+]=N[C@]1(COP(=O)(N[C@@H](Cc2ccccc2)C(=O)OCc2ccccc2)Oc2ccccc2)O[C@@H](n2ccc(=O)[nH]c2=O)[C@@H](O)[C@H]1O (some centres not stated) | < 100 | > 100 | –
17 | – | – | COC(=O)[C@H](C)NP(=O)(OC[C@@]1(N=[N+]=[N-])O[C@@H](n2ccc(=O)[nH]c2=O)[C@@H](O)[C@H]1O)Oc1ccccc1 (some centres not stated) | 3.1 | > 100 | –
18 | – | – | [N-]=[N+]=N[C@]1(CO)O[C@@H](n2ccc(=O)[nH]c2=O)[C@@H](O)[C@H]1O | > 100 | > 100 | –
19 | – | – | CCOC(=O)[C@H](CCSC)NP(=O)(OC[C@@]1(N=[N+]=[N-])O[C@@H](n2ccc(=O)[nH]c2=O)[C@@H](O)[C@H]1O)Oc1ccccc1 (some centres not stated) | 14 | > 100 | –
20 | 0.29 | 0.32 | [N-]=[N+]=N[C@]1(COP(=O)(O)OP(=O)(O)OP(=O)(O)O)O[C@@H](n2ccc(N)nc2=O)[C@@H](O)[C@H]1O | – | – | –
21 | – | – | CCOC(=O)[C@H](C)NP(=O)(OC[C@@]1(N=[N+]=[N-])O[C@@H](n2ccc(=O)[nH]c2=O)[C@@H](O)[C@H]1O)Oc1ccccc1 (some centres not stated) | 1.3 | > 100 | –
22 | – | – | CCOC(=O)C(C)(C)NP(=O)(OC[C@@]1(N=[N+]=[N-])O[C@@H](n2ccc(=O)[nH]c2=O)[C@@H](O)[C@H]1O)Oc1ccccc1 (some centres not stated) | 10.3 | > 100 | –
23 | – | – | C[C@H](NP(=O)(OC[C@@]1(N=[N+]=[N-])O[C@@H](n2ccc(=O)[nH]c2=O)[C@@H](O)[C@H]1O)Oc1ccccc1)C(=O)OCc1ccccc1 (some centres not stated) | 0.61 | > 100 | –
24 | – | – | CC(C)[C@H](NP(=O)(OC[C@@]1(N=[N+]=[N-])O[C@@H](n2ccc(=O)[nH]c2=O)[C@@H](O)[C@H]1O)Oc1ccccc1)C(=O)OCc1ccccc1 (some centres not stated) | < 100 | > 100 | –
25 | – | – | C[C@H](NP(=O)(OC[C@@]1(N=[N+]=[N-])O[C@@H](n2ccc(=O)[nH]c2=O)[C@@H](O)[C@H]1O)Oc1cccc2ccccc12)C(=O)OCc1ccccc1 (some centres not stated) [listing 1 of 3 here] | – | – | 0.22
26 | – | – | C[C@H](NP(=O)(OC[C@@]1(N=[N+]=[N-])O[C@@H](n2ccc(=O)[nH]c2=O)[C@@H](O)[C@H]1O)Oc1cccc2ccccc12)C(=O)OCc1ccccc1 (some centres not stated) [listing 2 of 3 here] | – | – | 0.39
27 | – | – | C[C@H](NP(=O)(OC[C@@]1(N=[N+]=[N-])O[C@@H](n2ccc(=O)[nH]c2=O)[C@@H](O)[C@H]1O)Oc1cccc2ccccc12)C(=O)OCc1ccccc1 (some centres not stated) [listing 3 of 3 here] | 0.43 | > 100 | –
